Experimental data published in ChEMBL document CHEMBL1126984, “o-phenylphenols: potent and orally active leukotriene B4 receptor antagonists” (J Med Chem, 1993).

Experiments:
[1] = species on record: Cavia porcellus; assay: Inhibition of LTB4-induced contraction of guinea pig lung parenchyma strips; type: functional
[2] = target: T1, Leukotriene B4 receptor (Homo sapiens, UniProt Q9NPC1+Q15722); assay: Inhibition of [3H]LTB4 receptor binding in human neutrophils; type: protein assay
[3] = target: Leukotriene B4 receptor (Cavia porcellus); assay: Inhibition of [3H]LTB4 receptor binding in guinea pig lung membrane
[4] = tested on: Cavia porcellus; assay: In vivo antagonistic activity against LTB4 induced airway obstruction in guinea pig following intravenous administration; type: functional
How it was run: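 Guinea pigs dosed intravenously 5 min before a 3.0 µg/kg iv LTB4 challenge. Animals killed 1 min after challenge. Excised lung gas volume (ELGV) measured as the index of airway obstruction severity. Means ± SEM, 3-14 guinea pigs per group; ED50 in mg/kg.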

[5] = tested on: Cavia porcellus; assay: In vivo antagonistic activity against LTB4 induced airway obstruction in guinea pig following oral administration; type: functional
How it was run: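 Guinea pigs dosed orally 2 h before a 3.0 µg/kg iv LTB4 challenge. Animals killed 1 min after challenge. Excised lung gas volume (ELGV) measured as the index of airway obstruction severity. Means ± SEM, 3-14 guinea pigs per group.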

[6] = target: T1, Leukotriene B4 receptor; assay: Inhibition of LTB4-induced human neutrophil CD11b/CD18 integrin up-regulation; type: functional

| Structure (SMILES) | pKB [1] | IC50 [2] [nM] | Ki [3] [nM] | ED50 [4] [mg/kg] | ED50 [5] [mg/kg] | IC50 [6] [nM] |
| --- | --- | --- | --- | --- | --- | --- |
| CCc1cc(C(C)=O)c(O)cc1OCCCCCC(C)(C)c1nn[n-]n1.[Na+] | 6.7 |  |  |  |  |  |
| CCc1cc(-c2ccc(N(C)C)cc2)c(O)cc1OCCCCCC(C)(C)c1nn[n-]n1.[Na+] |  | 15.8 | 85.9 |  |  |  |
| CCc1cc(-c2ccc(F)cc2)c(O)cc1OCCCCCC(C)(C)c1nn[n-]n1.[Na+] | 8.3 |  |  | 0.03 | 0.56 |  |
| CCCc1cc(CC)c(OCCCCCC(C)(C)c2nn[n-]n2)cc1O.[Na+] | 7.6 | 9.3 | 14.2 |  |  | 161 |
| CCc1cc(-c2ccccc2)c(O)cc1OCCCCCC(C)(C)c1nn[n-]n1.[Na+] | 8.3 |  |  | 0.05 | 0.7 |  |
| CCc1cc(-c2ccccn2)c(O)cc1OCCCCCC(C)(C)c1nn[n-]n1.[Na+] |  | 453 | 196 |  |  |  |
| CCOc1cc(CC)c(OCCCCCC(C)(C)c2nn[n-]n2)cc1O.[Na+] | 6.6 |  |  |  |  |  |
| CCc1cc(-c2cccc(C(F)(F)F)c2)c(O)cc1OCCCCCC(C)(C)c1nn[n-]n1.[Na+] |  | 33.2 | 76.9 |  |  |  |
